From ChEMBL document CHEMBL1145471, “Small molecule regulators of autophagy identified by an image-based high-throughput screen” (Proc Natl Acad Sci U S A, 2007)
Where a SMILES comes first, the peptide text is derived from it. [ ]: non-standard residue; d: D form. Nle = CCCC[C@H](N)C(=O)O

Experiments:
Assay type in all cases: functional
H4 [1] = experiment: Increase in light chain 3-GFP+ autophagosome vesicle area per cell in human H4 cells at 6.3 uM after 24 hrs by high throughput fluorescence microscopy relative to control
Outline: (§1)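 H4 cells stably expressing LC3-GFP, seeded in 96-well plates and exposed to compound for 24 h; fixed in 4% paraformaldehyde, nuclei stained with 3 μg/ml DAPI. Automated fluorescence microscopy scored number, size and intensity of LC3-GFP spots; values expressed relative to DMSO-treated wells, rapamycin positive control. Triplicate wells, mean ± SD; experiments repeated three times.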

H4 [2] = experiment: Increase in light chain 3-GFP+ autophagosome vesicle number per cell in human H4 cells at 6.3 uM after 24 hrs by high throughput fluorescence microscopy relative to control
Outline: (§2)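 H4 cells stably expressing LC3-GFP, kept in DMEM/10% FBS at 37°C, 5% CO2, were seeded in 96-well plates and exposed to compound for 24 h. Cells were then fixed in 4% paraformaldehyde and stained with 3 μg/ml DAPI. Automated fluorescence microscopy scored the number, size and intensity of LC3-GFP spots. Values are percent of DMSO wells, in triplicate, mean ± SD. Rapamycin served as positive control.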

H4 [3] = experiment: Induction of light chain 3-GFP level in human H4 cells at 6.3 uM after 24 hrs by high throughput fluorescence microscopy relative to control; outline: as §2
H4 [4] = experiment: Increase in light chain 3-GFP+ autophagosome vesicle intensity per cell in human H4 cells at 6.3 uM after 24 hrs by high throughput fluorescence microscopy relative to control; outline: as §1
H4 [5] = experiment: Increase in light chain 3-GFP+ autophagosome vesicle number per cell in human H4 cells at 6.1 uM after 24 hrs by high throughput fluorescence microscopy relative to control; outline: as §2
H4 [6] = experiment: Increase in light chain 3-GFP+ autophagosome vesicle intensity per cell in human H4 cells at 6.1 uM after 24 hrs by high throughput fluorescence microscopy relative to control; outline: as §1
H4 [7] = experiment: Increase in light chain 3-GFP+ autophagosome vesicle area per cell in human H4 cells at 3.8 uM after 24 hrs by high throughput fluorescence microscopy relative to control; outline: as §1
H4 [8] = experiment: Induction of light chain 3-GFP level in human H4 cells at 6.1 uM after 24 hrs by high throughput fluorescence microscopy relative to control; outline: as §2
H4 [9] = experiment: Increase in long-lived protein degradation in human H4 cells after 24 hrs relative to control; design: concentration or dose not given beside the values
H4 [10] = experiment: Increase in long-lived protein degradation in human H4 cells after 1 hr relative to control; design: concentration or dose not given beside the values
H4 [11] = experiment: Increase in long-lived protein degradation in human H4 cells after 4 hrs relative to control; design: concentration or dose not given beside the values
H4 [12] = experiment: Decrease in FYVE-RFP+ vesicle intensity per cell in human H4 cells after 2 hrs relative to control; design: concentration or dose not given beside the values
Outline: (§3)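 H4 cells stably expressing FYVE-RFP (H4-FYVE), grown in DMEM with 10% FBS, penicillin/streptomycin and 2 mM L-glutamine at 37°C, 5% CO2, seeded in 96-well plates and exposed to compound. Fixed in 4% paraformaldehyde, nuclei stained with 3 μg/ml DAPI, FYVE-RFP+ vesicles quantified by high-throughput fluorescence microscopy against DMSO control. Triplicate wells, mean ± SD.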

H4 [13] = experiment: Decrease in FYVE-RFP+ vesicle intensity per cell in human H4 cells after 4 hrs relative to control; design: concentration or dose not given beside the values; outline: as §3
H4 [14] = experiment: Increase in light chain 3-GFP+ autophagosome vesicle intensity per cell in human H4 cells at 7.3 uM after 24 hrs by high throughput fluorescence microscopy relative to control; outline: as §1
H4 [15] = experiment: Decrease in FYVE-RFP+ vesicle intensity per cell in human H4 cells after 8 hrs relative to control; design: concentration or dose not given beside the values; outline: as §3
H4 [16] = experiment: Increase in light chain 3-GFP+ autophagosome vesicle number per cell in human H4 cells at 7.3 uM after 24 hrs by high throughput fluorescence microscopy relative to control; outline: as §2
H4 [17] = experiment: Induction of light chain 3-GFP level in human H4 cells at 7.3 uM after 24 hrs by high throughput fluorescence microscopy relative to control; outline: as §2
H4 [18] = experiment: Increase in light chain 3-GFP+ autophagosome vesicle area per cell in human H4 cells at 7.3 uM after 24 hrs by high throughput fluorescence microscopy relative to control; outline: as §1
H4 [19] = experiment: Increase in long-lived protein degradation in human H4 cells after 2 hrs relative to control; design: concentration or dose not given beside the values
H4 [20] = experiment: Increase in light chain 3-GFP+ autophagosome vesicle intensity per cell in human H4 cells at 6.5 uM after 24 hrs by high throughput fluorescence microscopy relative to control; outline: as §1
H4 [21] = experiment: Effect on FYVE-RFP+ vesicle intensity per cell in human H4 cells after 8 hrs relative to control; design: concentration or dose not given beside the values; outline: as §3
H4 [22] = experiment: Effect on FYVE-RFP+ vesicle intensity per cell in human H4 cells after 2 hrs relative to control; design: concentration or dose not given beside the values; outline: as §3
H4 [23] = experiment: Induction of light chain 3-GFP level in human H4 cells at 6.5 uM after 24 hrs by high throughput fluorescence microscopy relative to control; outline: as §2
H4 [24] = experiment: Effect on FYVE-RFP+ vesicle intensity per cell in human H4 cells after 4 hrs relative to control; design: concentration or dose not given beside the values; outline: as §3
H4 [25] = experiment: Increase in light chain 3-GFP+ autophagosome vesicle area per cell in human H4 cells at 6.5 uM after 24 hrs by high throughput fluorescence microscopy relative to control; outline: as §1
H4 [26] = experiment: Increase in light chain 3-GFP+ autophagosome vesicle number per cell in human H4 cells at 6.5 uM after 24 hrs by high throughput fluorescence microscopy relative to control; outline: as §2
H4 [27] = experiment: Increase in light chain 3-GFP+ autophagosome vesicle intensity per cell in human H4 cells at 4.3 uM after 24 hrs by high throughput fluorescence microscopy relative to control
Outline: (§4)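 H4 cells stably expressing LC3-GFP were grown in DMEM with 10% FBS and 2 mM L-glutamine at 37°C, 5% CO2. They were exposed to each compound for 24 h, with DMSO as negative and rapamycin as positive control. Cells were then fixed in 4% paraformaldehyde and stained with 3 μg/ml DAPI. High-throughput fluorescence imaging scored LC3-GFP spot number, size and intensity, expressed relative to DMSO. Mean ± SD of triplicates; experiments repeated three times.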

H4 [28] = experiment: Increase in light chain 3-GFP+ autophagosome vesicle area per cell in human H4 cells at 4.3 uM after 24 hrs by high throughput fluorescence microscopy relative to control
Outline: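 H4 cells stably expressing LC3-GFP, seeded in 96-well plates and exposed to compound for 24 h; screening concentrations were 3–12 μM, with rapamycin 0.22 μM and bafilomycin A1 0.40 μM. Cells fixed in 4% paraformaldehyde and stained with 3 μg/ml DAPI. Number, size and intensity of LC3-GFP spots measured by high-throughput fluorescence microscopy and expressed as percent of DMSO-treated wells. Rapamycin was the positive control. Triplicate wells, mean ± SD; experiments repeated three times.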

H4 [29] = experiment: Induction of light chain 3-GFP level in human H4 cells at 4.3 uM after 24 hrs by high throughput fluorescence microscopy relative to control
Outline: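 H4 cells stably expressing LC3-GFP, grown in DMEM with 10% FBS, penicillin/streptomycin and 2 mM L-glutamine at 37°C, 5% CO2. Cells were seeded in 96-well plates and exposed to library compounds at 3–12 μM for 24 h, then fixed in 4% paraformaldehyde and stained with 3 μg/ml DAPI. LC3-GFP spot number, size and intensity were measured by high-throughput fluorescence microscopy and expressed relative to DMSO. Triplicates, mean ± SD.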

H4 [30] = experiment: Increase in light chain 3-GFP+ autophagosome vesicle number per cell in human H4 cells at 4.3 uM after 24 hrs by high throughput fluorescence microscopy relative to control; outline: as §4

| SMILES | Activity (H4 [9]) [%] | Activity (H4 [10]) [%] | Activity (H4 [11]) [%] | Activity (H4 [12]) [%] | Activity (H4 [13]) [%] | Activity (H4 [14]) [%] | Activity (H4 [15]) [%] | Activity (H4 [16]) [%] | Activity (H4 [17]) [%] | Activity (H4 [18]) [%] | Activity (H4 [19]) [%] | also measured |
| --- | --- | --- | --- | --- | --- | --- | --- | --- | --- | --- | --- | --- |
| C/C1=C/C(=O)O[C@@H]2C[C@@H](CC[C@H](C)/C=C\CC1)O[C@@](O)([C@@H]1CSC(=O)N1)C2 [LATRUNCULIN B] | – | – | – | – | – | – | – | – | – | – | – | Activity (H4 [1]): 334.83%; Activity (H4 [2]): 263.28%; Activity (H4 [3]): 27.55%; Activity (H4 [4]): 723.64% |
| CN(C)CCCn1cc(C2=C(c3c[nH]c4ccccc34)C(=O)NC2=O)c2ccccc21 [GF-109203] | – | – | – | – | – | – | – | – | – | – | – | Activity (H4 [5]): 198.94%; Activity (H4 [6]): 211.81%; Activity (H4 [7]): 208.08%; Activity (H4 [8]): 47.77% |
| CC(C)(c1ccc(OCC2CO2)cc1)c1ccc(OCC2CO2)cc1 (stereo not given) | 91.78 | 96.5 | 95.85 | 44.65 | 53.06 | 182.11 | 58.53 | 156.58 | 132.48 | 175.52 | 84.65 | – |
| CCCC[C@@H](C=O)NC(=O)[C@H](CC(C)C)NC(=O)[C@H](CC(C)C)NC(C)=O (Ac-Leu-Leu-[Nle]-aldehyde) | 95.45 | 124.56 | 91.35 | – | – | – | – | – | – | – | 104.95 | Activity (H4 [20]): 495.29%; Activity (H4 [21]): 88.42%; Activity (H4 [22]): 72.86%; Activity (H4 [23]): 96.31%; Activity (H4 [24]): 84.85%; Activity (H4 [25]): 362.79%; Activity (H4 [26]): 277.88% |
| C=CCNC1=C2C[C@@H](C)C[C@H](OC)[C@H](O)[C@@H](C)/C=C(\C)[C@H](OC(N)=O)[C@@H](OC)/C=C\C=C(/C)C(=O)NC(=CC1=O)C2=O [TANESPIMYCIN] | – | – | – | – | – | – | – | – | – | – | – | Activity (H4 [27]): 385.49%; Activity (H4 [28]): 364.98%; Activity (H4 [29]): 66.89%; Activity (H4 [30]): 293.36% |
| CCOC(=O)[C@H]1O[C@@H]1C(=O)N[C@@H](CC(C)C)C(=O)NCCC(C)C [ALOXISTATIN] | 91.33 | 84.82 | 79.98 | 48.31 | 53.97 | 244.88 | 39.61 | 169.98 | 119.19 | 195.1 | 76.35 | – |
